{
  "source": "paper PMC2748767",
  "about": "(Journal of medicinal chemistry, 2009)",
  "key": {"[1]": {"molecular_target": "carboxypeptidase Y (Saccharomyces cerevisiae, UniProt P00729)", "sequence (P00729 112-532)": "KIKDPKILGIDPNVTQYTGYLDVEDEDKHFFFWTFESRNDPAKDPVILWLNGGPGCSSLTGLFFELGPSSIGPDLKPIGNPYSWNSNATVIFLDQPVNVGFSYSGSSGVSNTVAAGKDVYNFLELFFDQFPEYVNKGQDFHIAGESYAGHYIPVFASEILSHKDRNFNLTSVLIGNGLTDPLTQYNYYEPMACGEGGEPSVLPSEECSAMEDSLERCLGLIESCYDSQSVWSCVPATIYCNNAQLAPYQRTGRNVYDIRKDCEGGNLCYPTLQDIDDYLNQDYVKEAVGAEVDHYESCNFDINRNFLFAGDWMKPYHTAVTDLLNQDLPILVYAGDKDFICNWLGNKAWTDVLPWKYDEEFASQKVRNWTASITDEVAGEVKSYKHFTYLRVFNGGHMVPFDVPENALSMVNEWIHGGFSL", "assay": "Carboxypeptidase Y-mediated cleavage monitored by 31P-NMR", "assay_type": "in vitro ADME", "conditions": "for half-life: yeast, carboxypeptidase Y (isolated enzyme), pH 7.6; for conversion by carboxypeptidase Y (in words): d6-acetone and trizma buffer pH 7.6, 31P-NMR", "summary_of_the_method": "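Test compound was dissolved in d6-acetone plus trizma buffer (pH 7.6). A 31P-NMR blank spectrum was recorded for each sample before carboxypeptidase Y was added, and conversion was then followed by 31P-NMR.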"}, "[2]": {"test_system": "CEM cells", "assay": "Cytostatic activity in CEM cells", "assay_type": "cell-based", "conditions": "Homo sapiens, CCRF-CEM, read-out: Cytostatic activity IC50 CEM"}, "[3]": {"assay": "Hydrolysis of ProTides in tonsil extracts", "assay_type": "in vitro ADME, human", "conditions": "data not shown", "summary_of_the_method": "(§1)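 Tonsil tissues were washed twice in PBS, resuspended in PBS and homogenised mechanically. The extract was cleared by centrifugation (10 min, 15,000 rpm) and frozen at -20 °C. Test compound (10 μM) was incubated in crude extract at 37 °C for 30, 60 and 120 min. Aliquots were quenched in cold methanol and centrifuged, and supernatants went to reverse-phase C18 HPLC to separate parent from hydrolysis products.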"}, "[4]": {"assay": "Hydrolysis of ProTides in crude CEM cell extracts", "assay_type": "in vitro ADME, human", "conditions": "10 μM, 37 °C; for conversion in CEM cell extracts: within one hour of incubation", "summary_of_the_method": "as §1, with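 “Exponentially growing CEM cells” for “Tonsil tissues”, “sonicated.” for “homogenised mechanically.”, “HPLC. Results are given as percent disappearance of intact parent.” for “HPLC to separate parent from hydrolysis products.”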"}, "[5]": {"test_system": "thymidine kinase-deficient (TK-) HSV-1 KOS strain resistant to ACV (ACVr)", "assay": "Anti-TK-deficient HSV-1", "assay_type": "cell-based", "conditions": "versus HSV-1 and HSV-2"}, "[6]": {"test_system": "HIV-1 X4LAI.04", "assay": "Anti-HIV-1 assay in MT-4 cell cultures", "assay_type": "cell-based", "conditions": "HIV-1 X4LAI.04 in MT-4 cells, 3 days, 50% suppression of p24 production"}, "[7]": {"assay": "Stability in human serum monitored by 31P-NMR", "assay_type": "in vitro ADME", "conditions": "after 12 h, 37 °C, DMSO/D2O"}, "[8]": {"assay": "Stability in pH 1.0 buffer monitored by 31P-NMR", "assay_type": "physicochemical"}},
  "data": [
    {"smiles": "CC(C)OC(=O)[C@H](C)NP(=O)(OCCOCn1cnc2c(=O)[nH]c(N)nc21)Oc1ccccc1", "note": "(some centres unmarked) [Compound 10]", "values": [
      {"measurement": "times slower conversion by carboxypeptidase Y than 9", "setting": "[1]; ratio of half-lives versus compound 9", "result": "ca. 150 times"},
      {"measurement": "half-life", "setting": "[1]", "result": 46, "unit": "h"}
    ]},
    {"smiles": "COC(=O)[C@H](C)NP(=O)(OCCOCn1cnc2c(=O)[nH]c(N)nc21)Oc1ccccc1", "note": "(some centres unmarked) [Compound 8]", "values": [
      {"measurement": "IC50", "setting": "[2]", "result": "67 ± 7.8", "unit": "µM"}
    ]},
    {"smiles": "C[C@H](NP(=O)(OCCOCn1cnc2c(=O)[nH]c(N)nc21)Oc1cccc2ccccc12)C(=O)OCc1ccccc1", "note": "(stereo partly drawn) [Compound 2, acyclovir-[1-naphthyl(benzoxy-L-alaninyl)] phosphate]", "values": [
      {"measurement": "IC50", "setting": "[2]", "result": 17, "unit": "µM"}
    ]},
    {"smiles": "COC(=O)[C@H](NP(=O)(OCCOCn1cnc2c(=O)[nH]c(N)nc21)Oc1cccc2ccccc12)C(C)C", "note": "(some centres unmarked) [Compound 19]", "values": [
      {"measurement": "conversion by carboxypeptidase Y (in words)", "setting": "[1]", "result": "not processed"}
    ]},
    {"smiles": "COC(=O)[C@H](C)NP(=O)(OCCOCn1cnc2c(=O)[nH]c(N)nc21)Oc1cccc2ccccc12", "note": "(some centres unmarked) [Compound 4]", "values": [
      {"measurement": "IC50", "setting": "[2]", "result": 57, "unit": "µM"},
      {"measurement": "hydrolysis in tonsil extracts (in words)", "setting": "[3]", "result": "efficiently hydrolyse"},
      {"measurement": "conversion in CEM cell extracts", "setting": "[4]", "result": 65, "unit": "%"}
    ]},
    {"smiles": "C[C@H](NP(=O)(OCCOCn1cnc2c(=O)[nH]c(N)nc21)Oc1cccc2ccccc12)C(=O)OC(C)(C)C", "note": "(some centres unmarked) [Compound 6]", "values": [
      {"measurement": "conversion by carboxypeptidase Y (in words)", "setting": "[1]", "result": "no conversion at all"},
      {"measurement": "stability in CEM cell extracts (in words)", "setting": "[4]; after a 120 min-incubation period", "result": "entirely stable"}
    ]},
    {"smiles": "COC(=O)[C@@H](NP(=O)(OCCOCn1cnc2c(=O)[nH]c(N)nc21)Oc1cccc2ccccc12)C(C)C", "note": "(some centres unmarked) [Compound 17]", "values": [
      {"measurement": "half-life", "setting": "[1]", "result": 72, "unit": "h"}
    ]},
    {"smiles": "Nc1nc2c(ncn2COCCO)c(=O)[nH]1", "note": "[ACV (1), acyclovir]", "values": [
      {"measurement": "loss of activity against thymidine kinase-deficient HSV-1", "setting": "[5]", "result": "> 100", "unit": "fold"},
      {"measurement": "Antiviral Activity EC50 HIV-1 MT4", "setting": "[6]", "result": "inactive"}
    ]},
    {"smiles": "Nc1nc2c(ncn2COCCOP(=O)(NC(Cc2ccccc2)C(=O)OCc2ccccc2)Oc2ccccc2)c(=O)[nH]1", "note": "(centres unmarked) [Compound 15]", "values": [
      {"measurement": "IC50", "setting": "[2]", "result": 42, "unit": "µM"}
    ]},
    {"smiles": "CCCOC(=O)[C@H](C)NP(=O)(OCCOCn1cnc2c(=O)[nH]c(N)nc21)Oc1cccc2ccccc12", "note": "(some centres unmarked) [Compound 3]", "values": [
      {"measurement": "IC50", "setting": "[2]", "result": 22, "unit": "µM"}
    ]},
    {"smiles": "C[C@H](NP(=O)(OCCOCn1cnc2c(=O)[nH]c(N)nc21)Oc1ccccc1)C(=O)OCc1ccccc1", "note": "(some centres unmarked) [Compound 9]", "values": [
      {"measurement": "compound still present in human serum", "setting": "[7]", "result": 56, "unit": "%"},
      {"measurement": "half-life", "setting": "[1]", "result": 0.283, "unit": "h"},
      {"measurement": "hydrolysis in tonsil extracts (in words)", "setting": "[3]", "result": "efficiently hydrolyse"},
      {"measurement": "half-life", "setting": "[8]", "result": 11, "unit": "h"},
      {"measurement": "conversion in CEM cell extracts", "setting": "[4]", "result": "> 95", "unit": "%"}
    ]}
  ]
}
